HKDC1 inhibitor = HKDC1 hexokinase inhibitors, primary screen, biochemical, fluorescence, uHTS; Q2TB90; recombinant HKDC1, G6PDH/diaphorase resazurin coupled fluorescence; inhibition, % at 20 µM; 340,000 tested, 0.16% active; AID 493160, 2011;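 active = inhibition above about 35% when tested at 20 µM, limit read from the data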;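 also: plate controls were DMSO wells with enzyme for no effect and DMSO wells lacking enzyme for full effect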
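Incubation: 90 min at room temperature in dark / Material: recombinant HKDC1 (HK5) hexokinase enzyme, produced in-house / Quantity: enzyme 5 µg/mL final / Compound: one dose of 20 µM, 1% DMSO / Reagent: glucose and ATP substrates / Buffer or medium: Tris pH 8.0 buffer with MgCl2, Tween-20, BSA, BME / Technique: resorufin fluorescence at 613 nm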
TbHK1 inh = Trypanosoma brucei hexokinase 1 inhibitors, primary screen, biochemical, G6PDH-coupled NADH absorbance, MLSCN library. 220,000 tested, 0.11% active. recombinant TbHK1, G6PDH-coupled NADH A340. hexokinase 1 [Trypanosoma brucei]. inhibition, % at 10 µM;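 active = inhibition of 50% or more in the single-dose primary screen; inactive = inhibition below 50%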
PHOSPHO1 inh = PubChem AID 1565; recombinant PHOSPHO1, absorbance phosphatase assay; 290,000 tested, 1.1% active; inhibition, % at 13.3 µM; in the data active = inhibition above about 60%
Target sequence (Q8TCT1 whole entry, looked up): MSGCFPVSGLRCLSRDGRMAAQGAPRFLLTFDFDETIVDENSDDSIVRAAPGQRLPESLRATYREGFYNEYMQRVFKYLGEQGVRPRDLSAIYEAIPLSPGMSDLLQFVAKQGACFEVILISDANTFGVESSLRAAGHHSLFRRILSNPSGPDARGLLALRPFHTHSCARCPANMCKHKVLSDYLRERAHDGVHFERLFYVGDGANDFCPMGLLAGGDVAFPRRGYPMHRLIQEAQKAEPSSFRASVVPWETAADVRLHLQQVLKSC
PGE2 EP2 inh = human EP2 receptor antagonists, primary screen, TR-FRET cAMP, C6 glioma cells | C6 glioma cells expressing human EP2; cells stimulated with saturating PGE2 | inhibition, % at 25 µM | 260,000 tested, 0.52% active;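 active = percent inhibition above 40 after rounding to a whole number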;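 also: rat C6 glioma host cells with rolipram phosphodiesterase inhibitor present; the protocol text gives 20 µM as final concentration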
Target sequence (P43116 whole entry, looked up): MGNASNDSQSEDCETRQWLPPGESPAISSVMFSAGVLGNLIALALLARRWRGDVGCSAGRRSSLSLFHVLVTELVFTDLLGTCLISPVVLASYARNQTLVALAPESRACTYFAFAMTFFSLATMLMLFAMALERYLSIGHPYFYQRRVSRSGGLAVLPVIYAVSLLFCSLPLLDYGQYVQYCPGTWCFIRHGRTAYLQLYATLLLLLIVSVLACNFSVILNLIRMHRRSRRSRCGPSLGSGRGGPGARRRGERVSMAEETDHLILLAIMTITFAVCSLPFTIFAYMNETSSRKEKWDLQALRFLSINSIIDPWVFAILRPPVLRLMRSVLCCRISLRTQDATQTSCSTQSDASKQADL
EP2 mod = EP2 receptor modulators, cAMP readout, primary screen, cell-based, HTRF cAMP, PGE2 stimulation | induction, % at 25 µM | EP2-expressing cells, cAMP HTRF FRET, PGE2 co-stimulation | AID 940, 2007 | Prostaglandin E2 receptor EP2 subtype (Homo sapiens), P43116 | 260,000 tested, 0.83% active;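 active = compounds whose cAMP rise, as percent of the full-agonist control response, exceeds 60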;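 also: rat C6 glioma line stably carrying human EP2 under a CMV promoter; the protocol text gives 20 µM as final concentration; 100% = response of wells given 1 µM PGE2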
PfG6PD inh = PfG6PD enzyme inhibitors, primary screen, biochemical, fluorescence intensity, uHTS. PfGluPho enzyme, NADPH resazurin-diaphorase fluorescence. inhibition, % at 20 µM. AID 504690, 2011. glucose-6-phosphate dehydrogenase-6-phosphogluconolactonase (Plasmodium falciparum 3D7). 350,000 tested, 0.78% active;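 active = inhibition reaching at least a set limit at 20 µM in the primary screen, cut at about 59% in these data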;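 also: 0% = DMSO wells with substrate and 100% = DMSO wells lacking glucose-6-phosphate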
* = called active by the depositor; . = no result shown; ! = not active in a repeat. In the library only some 2.5% were active in any assay of this set; here they are far more common.

SMILES	HKDC1 inhibitor	TbHK1 inh	PHOSPHO1 inh	PGE2 EP2 inh	EP2 mod	PfG6PD inh
CN1C(=O)/C(=C\C(=O)c2cccs2)c2ccccc21	-6	-12	39	60*	-30	20
CCCc1cc(CNC(=O)C2(C)CC(c3ccccc3)=NO2)on1 (stereo not drawn)	.	.	.	11	-68	.
C[N+]1(CCCC[N+]2(C)CCCCCCC2)CCCCCCC1	.	.	.	46*	20	.
CCN(Cc1ccccc1)C(c1ccc(C)cc1)c1nnnn1C(C)(C)C (stereo not drawn)	-3	9	23	10	61*	3
COc1ccc2c(c1)NC1(CCN(Cc3ccc(OC)c(OC)c3)CC1)c1cccn1-2	.	.	.	.	-55	.
O=c1c(C(c2ccc(O)cc2)c2c(O)nc3n(c2=O)CCS3)c(O)nc2n1CCS2	-2	-26	40	.	23	8
O=C(NCC(=O)N(c1ccccc1)C(C(=O)NC1CCCCC1)c1cccnc1)c1cccs1 (stereo not drawn)	-3	-9	63*	12	15	4
O=C1c2ccccc2C(=O)N1SC1CCCCC1	13	13	-36	87*	-36	14
Cc1cccc2cc(CN(C3CCCC3)C(c3nnnn3CCc3ccccc3)C(C)C)c(=O)[nH]c12 (stereo not drawn)	.	.	.	12	40	.
CC1(C)OC(=O)C(=CNn2cnc3ccccc3c2=O)C(=O)O1	11	4	63*	17	18	-8
COc1ccc(-c2nn3c(C4CCCCC4)nnc3s2)cc1OC	6	-2	83*	7	61*	35
c1ccc2c(CN3CCN(Cc4ccncc4)CC3)cccc2c1	.	.	.	8	-1	.
Cc1ccc2c(c1)C(O)CC1(CCN(CC(O)c3ccc(F)cc3)CC1)O2 (stereo not drawn)	.	.	.	5	-63	.
CS(=O)(=O)N(CC(=O)N1CCN(c2ccccc2)CC1)c1cccc(Br)c1	-5	-5	98*	5	5	-4
Cn1c(=S)[nH]c2scc(-c3cccs3)c2c1=O	18	4	44	78*	-25	13
N#CC1=C2SCN(Cc3ccccc3)CN2C(=O)CC1c1ccc2c(c1)OCO2 (stereo not drawn)	17	-8	63*	7	-11	61*
CCSc1nc2c(c(=O)n1Cc1ccccc1)SC(C)C2 (stereo not drawn)	0	-7	-14	9	62*	-5
O=C(O)CCC(=O)c1ccc2ccc3cccc4ccc1c2c34	.	-5	24	53*!	-23	.
COC(=O)c1cc([N+](=O)[O-])c(-n2ccnc2)c([N+](=O)[O-])c1	-3	31	3	5	63*	-3
O=c1[nH]c(CSc2nnc(COc3ccccc3)n2-c2ccccc2)nc2ccccc12	6	8	61*	3	27	52
CCNc1nc(NCC)nc(SCCOC(=O)Nc2ccc(Cl)cc2Cl)n1	17	0	10	4	30	-17
COc1ccc(Cl)cc1-c1n[nH]c(=S)n1C1CCCCC1	-1	-2	97*	15	18	39
CCn1c(Cc2ccccc2)nnc1SCC(N)=O	.	.	.	21	6	.
Cc1nn(-c2cc(C)c3ccccc3n2)c2c1CCC2	5	-13	45	0	64*	0
N#Cc1c2n(c3c(=O)[nH]cnc13)CCCC2	-8	1	8	3	5	-2
SMILES	HKDC1 inhibitor	TbHK1 inh	PHOSPHO1 inh	PGE2 EP2 inh	EP2 mod	PfG6PD inh
CN(C)c1c([N+](=O)[O-])cc(N2C(=O)C=CC2=O)cc1[N+](=O)[O-]	0	.	.	.	.	103*
Clc1ccc(C2=CSC3=NCCN23)c(Cl)c1	1	.	.	.	.	16
Cc1cc(/C=c2/sc3nc4ccccc4n3c2=O)c(C)n1-c1ccccn1	5	-25	75*	13	-26	38
C[C@H](Nc1ncnc2sc3c(c12)CCC3)C(=O)O	-4	-3	66*	.	20	-13
N/C(=N\OC(=O)c1cccs1)C1(c2ccc(Cl)cc2Cl)CC1	2	0	43	54*	-35	-3
CC(C)COC(=O)c1cccc2c1-c1ccccc1/C2=N\O	2	7	1	.	63*	-12
COc1ccc(CNS(=O)(=O)c2cccc(S(=O)(=O)N3CCCC3)c2)cc1	.	.	.	14	-44	.
O=C(CNC(=O)c1ccc(Br)cc1)NCC(=O)OCC(=O)c1ccc(F)cc1	-4	.	26	.	.	14
NC(=O)C1C2C=CC3(O2)C1C(=O)N(Cc1cccs1)C3C(=O)NC1CCCCC1 (stereo not drawn)	.	.	.	10	9	.
O=C(c1cnn(-c2ccc(F)cc2)c1)N1CCC(OCc2ccccc2)CC1	.	.	.	7	-47	.
Cc1ccc2c(c1)C1C=CCC1C(C(=O)O)N2 (stereo not drawn)	.	16	46	8	12	.
O=C1/C(=C/c2cccnc2)Sc2ccccc21	26	-7	4	49*	-34	17
CCn1c(SCc2nc3ccccc3[nH]2)nnc1-c1cccs1	-8	8	35	1	-27	43
COc1ccc(NC(=O)CCCSc2nnc3c(n2)[nH]c2ccc(F)cc23)c(OC)c1	.	.	.	10	-34	.
N#Cc1c(-c2ccc3c(c2)OCO3)cc(-c2ccccc2)nc1N	.	.	.	15	66*	.
NC(=O)CSc1ncc(-c2ccccc2)[nH]1	0	-4	74*	3	-10	8
COC(=O)c1ccc(CSc2nc3c(cnn3-c3ccc(C)cc3)c(=O)[nH]2)o1	-7	-9	-14	9	53	0
O=C(NNC(=O)C1CC(c2cccnc2)=NO1)Nc1ccccc1F (stereo not drawn)	-9	2	65*	8	19	-4
CCN=c1scc(-c2ccco2)n1/N=C/c1ccc(O)cc1	-3	-16	80*	5	-16	4
CCOC(=O)CNC(=O)CN(C(=O)c1snc(C(N)=O)c1N)c1cc(C)ccc1OC	.	.	.	8	6	.
COc1cc(C(=O)O/N=C2/C=CC(=O)C(C)=C2C)cc(OC)c1OC	7	-9	1	.	-31	32

From PubChem BioAssay
